Series [1] relates to Purified Hela Hsp90. Kind of series: Association of [3H]17-AAG to purified Hsp90. The series is classed as binding, human.
Series [2] has as its system Hsp90 in SK-BR-3 cell lysate. Kind of series: Association of [3H]17-AAG to Hsp90 in SK-BR-3 lysate. The series is classed as binding, human. As to conditions: 4 °C, 10 μM 17-AAG.
Another series has as its system Hsp90 in SK-BR-3 lysates. Briefly: Dissociation of [3H]17-AAG from Hsp90 in SK-BR-3 lysates. Format: binding, human. As to conditions: 4 °C.
For series [3], the system named is Purified Hela Hsp90. Kind of series: Dissociation of [3H]17-AAG from purified Hsp90. Format: binding, human.
In series [4] the test system is mEGFR. Kind of series: mEGFR protein degradation in H1650 tumor xenografts. The series is classed as in vivo, mice. As to conditions: 100 mg/kg single dose. In outline:
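Nude mice bearing H1650 flank xenografts received a single i.v. dose of test compound (100 mg/kg). They were sacrificed at time points from 1 to 48 h post dose (n = 3; vehicle n = 2). Tumors were snap-frozen in liquid nitrogen, stored at −80 °C, and EGFR protein levels in tumor tissue were assessed by immunoblot. Data are averages ± S.D.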

Series [5] relates to mEGFR. Kind of series: mEGFR client protein degradation by immunoblot in H1650 cells. The series is classed as cell-based, human. As to conditions: read-out: mEGFR degradation EC50, 6 h. Summed up:
(§1)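 H1650 cells were exposed to increasing concentrations of test compound for 6 h. They were lysed in RIPA buffer with protease inhibitors, protein was measured by BCA, and samples were run on 4–12% Bis-Tris SDS-PAGE and transferred to PVDF. Blots were probed with client-specific antibodies and detected by ECL. Bands were normalized to actin, and the fraction degraded was computed by densitometry against untreated samples.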
A general note: Immunoblotting shows a protein as a band on a membrane.

Another series relates to H1975 cells. Kind of series: Cell growth inhibition. The series is classed as cell-based. As to conditions: Homo sapiens, NCI-H1975, 72 h, read-out: Cell growth inhibition (GI50). Summed up:
(§2)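 Cells grown in RPMI 1640 with 10% FBS at 37 °C, 5% CO2. Seeded at 10,000 cells/well, held 24 h, then exposed to increasing concentrations of test compound for 72 h. Viability read by CellTiter-Glo luminescence and normalized to DMSO vehicle control to give GI50.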

The next series relates to cRaf. Briefly: cRaf client protein degradation by immunoblot in H1650 cells. Format: cell-based, human. As to conditions: 10 μM (highest concentration tested), 6 h. In outline: as §1
For the next series, the system named is Hsp90 in H1975 cells. Briefly: Hsp90 occupancy in H1975 cells. Format: cell-based, human. The conditions noted are these: read-out: Hsp90 occupancy (EC50); H1975, 6 h incubation. Summed up: (§3)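 Cells were grown to 95% confluency and treated with test compound (0.01–10 μM) for 6 h at 37 °C. They were washed in cold PBS and lysed by freeze/thaw in binding buffer (20 mM Hepes pH 7.3, KCl, MgCl, EDTA, TCEP). Unbound drug was removed on prechilled spin columns. […], with total Hsp90 quantified by immunoblot against recombinant α/β standards. Average of two experiments.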

The nature of series [6]: Plasma and tumor PK in H1650 tumor-bearing mice. The series is classed as in vivo. Summed up: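 Nude mice bearing H1650 xenografts received a single i.v. dose of test compound (100 mg/kg). Plasma and tumors were collected at time points from 1 to 48 h (n = 3). Tumors were homogenized in ice-cold, nitrogen-sparged 1:1 acetonitrile : 150 mM citrate/EDTA/ascorbate, pH 3, then filtered and diluted 1:1 in citrate buffer with 25 ng/ml deuterated internal standard. Parent compound and two active metabolites were quantified by LC-MS/MS.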

Another series has as its system Hsp90 in SKOV-3 cells. Kind of series: Hsp90 occupancy in SKOV-3 cells. The series is classed as cell-based, human. The conditions noted are these: read-out: Hsp90 occupancy (EC50); SKOV-3, 6 h incubation. In outline:
as §3

The test system of the next series is Hsp90. As to conditions: cited from earlier work.
A further series deals with Hsp90 in H1650 cells. Briefly: Hsp90 occupancy in H1650 cells. Format: cell-based, human. As to conditions: read-out: Hsp90 occupancy (EC50); H1650, 6 h incubation. Summed up:
as §3

In the next series the test system is H1650 cells. Briefly: Cell growth inhibition. The series is classed as cell-based. The conditions noted are these: Homo sapiens, NCI-H1650, 72 h, read-out: Cell growth inhibition (GI50). Summed up:
as §2

The test system of the next series is RS4;11 cells. Kind of series: Cell growth inhibition. Format: cell-based. As to conditions: Homo sapiens, RS4-11, 72 h, read-out: Cell growth inhibition (GI50). In outline: as §2
The next series concerns SKOV-3 cells. Briefly: Cell growth inhibition. Format: cell-based. The conditions noted are these: Homo sapiens, SK-OV-3, 72 h, read-out: Cell growth inhibition (GI50). In outline: as §2
In the next series the test system is Hsp90 in RS4;11 cells. Briefly: Hsp90 occupancy in RS4. As to conditions: read-out: Hsp90 occupancy (EC50); RS4;11, 6 h incubation. Format: cell-based, human. In outline: as §3
Another series has as its system HER2. Kind of series: HER2 client protein degradation by immunoblot in H1650 cells. The series is classed as cell-based, human. Summed up:
as §1

Series [7] deals with Hsp90 in H1650 tumor xenografts. Kind of series: Hsp90 occupancy in H1650 tumor xenografts. The series is classed as in vivo, mice. The conditions noted are these: 100 mg/kg single dose. In outline: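 Male athymic nude mice (6–8 weeks) carried flank xenografts from 1 × 10^7 H1650 cells. They received a single i.v. dose of test compound (100 mg/kg) and were sacrificed at time points from 1 to 48 h (n = 3; vehicle n = 2). Tumors were snap-frozen and powdered, and ~10 mg was homogenized in chilled binding buffer and clarified at 14,000 × g, 4 °C.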

The next series concerns Akt. Kind of series: Akt client protein degradation by immunoblot in H1650 cells. The series is classed as cell-based, human. As to conditions: 10 μM (highest concentration tested), 6 h. Summed up:
as §1

The values that follow come from publication PMC3000965 (The Journal of Biological Chemistry, 2010).

In general, EC50 refers to the concentration at which the effect is half-maximal. Usually GI50 stands for the concentration at which growth is held to half of that of the control.

Turning to `C=CCNC1=C2C[C@@H](C)C[C@H](OC)[C@H](O)[C@@H](C)/C=C(\C)[C@H](OC(N)=O)[C@@H](OC)/C=C\C=C(/C)C(=O)NC(=CC1=O)C2=O` [17-AAG, 17-allylamino-17-demethoxygeldanamycin], in the series with Purified Hela Hsp90 [1] (10 μM 17-AAG at 4 °C), the “rate of dissociation slower than rate of association” value is reported as approximately 100 fold. In addition, the “time at which drug binding reached equilibrium” value in the series with Purified Hela Hsp90 [1] (4 °C, 10 μM 17-AAG) was not above 40 min; in series [2], not above 130 min. The “association t½” value in the series with Purified Hela Hsp90 [1] (4 °C, 10 μM 17-AAG, 100 nM Hsp90) worked out at 6 min; in series [2] (∼100 nM Hsp90 in lysate), 19 min. Also, the dissociation half-life in the series on Hsp90 in SK-BR-3 lysates worked out at 36 h; in the series on Purified Hela Hsp90 [3] (37 °C) it was 8 min. In addition, the “dissociation t½” value in the series with Purified Hela Hsp90 [3] (4 °C) came out at 1680 min.

`C=CCNc1c(O)cc2c(O)c1C[C@@H](C)C[C@H](OC)[C@H](O)[C@@H](C)/C=C(\C)[C@H](OC(N)=O)[C@@H](OC)/C=C\C=C(/C)C(=O)N2` [IPI-504]: the “time after which mEGFR protein degradation was observed” value with mEGFR [4] stood at 2 h. Moreover, the “time of re-emergence of mEGFR protein expression” value in the series with mEGFR [4] came to 24 h. The EC50 in the series with mEGFR [5] was determined as 213 nM; with Hsp90 in H1975 cells, 74 nM; in the series with Hsp90 in SKOV-3 cells, 44 nM; with Hsp90 in H1650 cells, 30 nM; in the series with Hsp90 in RS4;11 cells, 644 nM; in the series with HER2 (read-out: HER2 degradation EC50, 6 h), 11 nM. Further, the GI50 amounted to 51 nM with H1975 cells, 37 nM in the series on H1650 cells, 2000 nM in the series on RS4;11 cells and 52 nM in the series with SKOV-3 cells. The compound further gave a cRaf maximal degradation in the series with cRaf not above 42%. Further, in series [6] (24 h post dose, plasma), the “IPI-504 and its metabolites in plasma” value is on record as “barely detectable”. Moreover, the “IPI-504 and its metabolites in tumors” value in [6] (36 h post dose, 100 mg/kg, tumor) was “high concentrations”. Further, the “tumor PK concentrations of IPI-504” value in series [6] (at 24 to 48 h, tumor) is approximately 1 µM. Further, the “affinity for Hsp90 higher than 17-AAG” value with Hsp90 is 50 fold. In the series with HER2 (30 nM IPI-504, 6 h), this compound displayed an HER2 degraded of more than 90%. Also, in series [7], the “time by which Hsp90 occupancy declined to background levels” value is recorded as not above 48 h. Moreover, the “time up to which significant Hsp90 occupancy was observed” value in [7] was “up to 12 h”. This compound gave an Akt maximal degradation with Akt not above 54%.
